In ChEMBL document CHEMBL1221355, “Substituted biaryl pyrazoles as sodium channel blockers” (Bioorg Med Chem Lett, 2010):

How the values were obtained:
[1] = target: T1, Sodium channel protein type 9 subunit alpha (Homo sapiens, UniProt Q15858); experiment: Inhibition of human Nav 1.7 channel at 10 uM by voltage-ion-probe-reader
In short: (§1)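 Functional membrane-potential FRET assay on voltage-gated hNav1.7, read on a voltage-ion-probe reader (VIPR). Results given as IC50 or as percent inhibition at 10 μM.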
Target sequence in this assay (Q15858 whole entry, looked up): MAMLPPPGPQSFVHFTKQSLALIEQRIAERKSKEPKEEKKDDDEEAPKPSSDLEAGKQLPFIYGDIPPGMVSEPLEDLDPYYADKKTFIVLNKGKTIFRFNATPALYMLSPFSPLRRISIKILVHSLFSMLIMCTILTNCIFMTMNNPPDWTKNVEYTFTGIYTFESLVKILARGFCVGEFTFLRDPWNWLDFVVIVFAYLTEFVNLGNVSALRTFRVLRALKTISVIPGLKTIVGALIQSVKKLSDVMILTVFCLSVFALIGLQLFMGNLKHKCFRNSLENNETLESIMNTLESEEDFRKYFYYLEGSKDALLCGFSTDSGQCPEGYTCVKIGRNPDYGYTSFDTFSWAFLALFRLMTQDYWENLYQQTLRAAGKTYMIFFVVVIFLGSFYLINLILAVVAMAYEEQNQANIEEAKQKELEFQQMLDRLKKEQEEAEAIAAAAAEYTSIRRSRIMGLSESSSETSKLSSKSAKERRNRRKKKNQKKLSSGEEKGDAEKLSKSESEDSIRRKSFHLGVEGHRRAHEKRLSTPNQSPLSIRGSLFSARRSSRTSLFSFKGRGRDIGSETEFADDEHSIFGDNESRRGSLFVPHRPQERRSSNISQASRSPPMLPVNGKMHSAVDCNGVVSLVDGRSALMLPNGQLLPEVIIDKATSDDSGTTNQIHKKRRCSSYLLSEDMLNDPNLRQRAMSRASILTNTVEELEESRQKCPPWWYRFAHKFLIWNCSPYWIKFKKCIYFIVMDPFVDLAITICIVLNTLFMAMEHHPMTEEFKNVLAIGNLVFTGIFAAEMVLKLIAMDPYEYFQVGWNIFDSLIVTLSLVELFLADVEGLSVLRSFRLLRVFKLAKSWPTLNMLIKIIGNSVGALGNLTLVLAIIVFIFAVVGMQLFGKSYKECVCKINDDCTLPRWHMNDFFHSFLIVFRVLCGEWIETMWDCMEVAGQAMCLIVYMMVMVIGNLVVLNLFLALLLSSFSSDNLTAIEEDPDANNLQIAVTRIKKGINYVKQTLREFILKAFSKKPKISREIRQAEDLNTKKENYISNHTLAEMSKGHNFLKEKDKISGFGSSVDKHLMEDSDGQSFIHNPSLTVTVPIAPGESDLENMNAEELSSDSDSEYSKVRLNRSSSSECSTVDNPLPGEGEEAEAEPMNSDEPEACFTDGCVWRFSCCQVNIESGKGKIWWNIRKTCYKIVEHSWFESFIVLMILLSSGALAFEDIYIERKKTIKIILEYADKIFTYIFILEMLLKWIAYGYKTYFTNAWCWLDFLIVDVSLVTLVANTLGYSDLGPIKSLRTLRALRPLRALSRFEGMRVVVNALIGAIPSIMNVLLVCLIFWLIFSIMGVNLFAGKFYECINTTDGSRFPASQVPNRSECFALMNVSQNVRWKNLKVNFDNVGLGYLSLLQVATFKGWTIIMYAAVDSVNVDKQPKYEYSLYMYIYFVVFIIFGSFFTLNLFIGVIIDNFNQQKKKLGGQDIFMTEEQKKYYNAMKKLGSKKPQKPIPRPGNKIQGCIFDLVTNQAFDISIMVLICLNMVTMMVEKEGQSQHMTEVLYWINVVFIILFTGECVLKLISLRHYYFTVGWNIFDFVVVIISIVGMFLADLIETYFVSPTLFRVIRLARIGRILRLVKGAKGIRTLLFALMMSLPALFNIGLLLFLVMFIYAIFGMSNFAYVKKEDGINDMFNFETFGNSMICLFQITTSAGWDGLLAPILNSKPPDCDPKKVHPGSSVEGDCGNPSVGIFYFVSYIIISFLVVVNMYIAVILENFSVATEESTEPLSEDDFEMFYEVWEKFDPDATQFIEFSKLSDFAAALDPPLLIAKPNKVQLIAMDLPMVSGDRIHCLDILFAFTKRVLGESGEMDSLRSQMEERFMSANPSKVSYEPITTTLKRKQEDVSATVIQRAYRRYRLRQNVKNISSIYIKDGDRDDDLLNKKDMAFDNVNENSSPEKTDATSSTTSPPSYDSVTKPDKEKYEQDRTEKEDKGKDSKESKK

[2] = target: T1, Sodium channel protein type 9 subunit alpha; experiment: Inhibition of human Nav 1.7 channel by voltage-ion-probe-reader; in short: as §1
Target sequence in this assay (Q15858 whole entry): as the sequence (Q15858 whole entry, looked up) above

hERG (KCNH2) = hERG (KCNH2) (Homo sapiens, UniProt Q12809); experiment: Displacement of [35S][…] from human ERG channel at 10 uM
Sequence of hERG (KCNH2) (Q12809 whole entry): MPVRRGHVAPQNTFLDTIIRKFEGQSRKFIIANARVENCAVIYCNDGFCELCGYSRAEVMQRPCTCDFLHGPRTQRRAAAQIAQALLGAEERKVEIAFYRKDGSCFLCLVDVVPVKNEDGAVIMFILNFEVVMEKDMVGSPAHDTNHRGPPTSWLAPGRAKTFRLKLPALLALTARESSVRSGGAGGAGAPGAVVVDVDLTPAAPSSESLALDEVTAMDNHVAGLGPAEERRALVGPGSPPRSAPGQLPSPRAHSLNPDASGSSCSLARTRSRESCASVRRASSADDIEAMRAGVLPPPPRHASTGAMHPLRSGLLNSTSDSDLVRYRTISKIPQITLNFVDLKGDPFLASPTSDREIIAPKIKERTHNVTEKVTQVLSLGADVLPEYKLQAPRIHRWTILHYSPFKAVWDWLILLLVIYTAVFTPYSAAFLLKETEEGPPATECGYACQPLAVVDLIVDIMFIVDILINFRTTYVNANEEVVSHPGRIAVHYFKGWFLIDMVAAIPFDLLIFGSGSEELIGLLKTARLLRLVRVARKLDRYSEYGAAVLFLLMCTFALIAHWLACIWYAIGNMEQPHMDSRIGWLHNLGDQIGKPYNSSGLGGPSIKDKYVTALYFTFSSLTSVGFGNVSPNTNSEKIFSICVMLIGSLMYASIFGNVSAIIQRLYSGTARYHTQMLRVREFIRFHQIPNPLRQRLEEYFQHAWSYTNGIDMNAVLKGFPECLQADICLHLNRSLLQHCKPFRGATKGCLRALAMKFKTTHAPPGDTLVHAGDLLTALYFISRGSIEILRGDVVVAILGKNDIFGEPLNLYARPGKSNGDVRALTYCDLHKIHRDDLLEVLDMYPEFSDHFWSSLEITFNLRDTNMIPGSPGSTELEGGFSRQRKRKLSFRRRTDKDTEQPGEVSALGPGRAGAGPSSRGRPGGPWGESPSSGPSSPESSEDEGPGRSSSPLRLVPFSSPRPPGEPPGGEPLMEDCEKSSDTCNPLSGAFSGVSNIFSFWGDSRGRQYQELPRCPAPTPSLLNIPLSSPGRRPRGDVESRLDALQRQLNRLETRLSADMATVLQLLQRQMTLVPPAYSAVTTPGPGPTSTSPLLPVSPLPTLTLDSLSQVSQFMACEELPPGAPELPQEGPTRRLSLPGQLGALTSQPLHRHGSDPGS
In short: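 hERG binding assay measuring displacement of 35S-labeled MK-0499, a known hERG blocker. Test compound at 10 μM; result expressed as percent inhibition of binding.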

Rattus norvegicus [3] = experiment: Antiallodynic activity in rat spinal nerve ligation model of neuropathic pain assessed as reversal of allodynia at 10 mg/kg, po after 2 hrs; type: functional
In short: (§2)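 Rat spinal nerve ligation (Chung) neuropathic pain model; compound given orally as a single dose (10 or 30 mg/kg). Allodynia reversal read at 2 h and 4 h after dosing, expressed as percent reversal.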

Rattus norvegicus [4] = experiment: Antiallodynic activity in rat spinal nerve ligation model of neuropathic pain assessed as reversal of allodynia at 10 mg/kg, po after 4 hrs; type: functional; in short: as §2
[5] = target: T1, Sodium channel protein type 9 subunit alpha; experiment: Inhibition of human Nav 1.7 channel by electrophysiology
Target sequence in this assay (Q15858 whole entry): as the sequence (Q15858 whole entry, looked up) above

[6] = Clearance in rat plasma at 1 mg/kg, ip; type: ADME, organism-based; design: dose 1 mg/kg, route intraperitoneal
Cytochrome P450 3A4 = Cytochrome P450 3A4 (Homo sapiens, UniProt P08684); experiment: Inhibition of CYP3A4; type: ADME
Sequence of Cytochrome P450 3A4 (P08684 whole entry): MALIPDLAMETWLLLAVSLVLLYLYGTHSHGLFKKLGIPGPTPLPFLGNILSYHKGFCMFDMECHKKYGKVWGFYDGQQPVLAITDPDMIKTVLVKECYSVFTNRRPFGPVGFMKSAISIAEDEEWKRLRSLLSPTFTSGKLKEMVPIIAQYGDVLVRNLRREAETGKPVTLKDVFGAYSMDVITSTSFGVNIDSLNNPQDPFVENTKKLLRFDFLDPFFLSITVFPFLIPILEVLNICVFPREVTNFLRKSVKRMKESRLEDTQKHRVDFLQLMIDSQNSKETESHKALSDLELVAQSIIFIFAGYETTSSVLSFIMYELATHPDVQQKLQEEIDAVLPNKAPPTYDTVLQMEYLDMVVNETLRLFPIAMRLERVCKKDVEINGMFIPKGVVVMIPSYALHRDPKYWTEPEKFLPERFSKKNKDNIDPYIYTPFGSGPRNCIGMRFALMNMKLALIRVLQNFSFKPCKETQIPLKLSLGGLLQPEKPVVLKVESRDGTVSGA

Cytochrome P450 2C9 = Cytochrome P450 2C9 (Homo sapiens, UniProt P11712); experiment: Inhibition of CYP2C9; type: ADME
Sequence of Cytochrome P450 2C9 (P11712 whole entry): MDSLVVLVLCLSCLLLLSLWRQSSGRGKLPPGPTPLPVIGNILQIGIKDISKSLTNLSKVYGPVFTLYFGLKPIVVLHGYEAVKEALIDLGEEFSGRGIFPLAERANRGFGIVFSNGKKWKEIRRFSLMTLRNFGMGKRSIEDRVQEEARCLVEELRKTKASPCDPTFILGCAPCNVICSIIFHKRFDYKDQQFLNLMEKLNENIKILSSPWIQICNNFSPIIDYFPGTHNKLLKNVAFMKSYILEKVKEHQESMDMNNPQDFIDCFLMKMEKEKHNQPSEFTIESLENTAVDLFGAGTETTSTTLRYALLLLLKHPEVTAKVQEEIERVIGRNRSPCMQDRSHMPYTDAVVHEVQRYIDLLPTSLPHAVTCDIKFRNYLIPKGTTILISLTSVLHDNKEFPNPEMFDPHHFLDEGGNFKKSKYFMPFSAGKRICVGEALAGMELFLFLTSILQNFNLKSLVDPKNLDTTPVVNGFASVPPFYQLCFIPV

Cytochrome P450 2D6 = Cytochrome P450 2D6 (Homo sapiens, UniProt P10635); experiment: Inhibition of CYP2D6; type: ADME
Sequence of Cytochrome P450 2D6 (P10635 whole entry): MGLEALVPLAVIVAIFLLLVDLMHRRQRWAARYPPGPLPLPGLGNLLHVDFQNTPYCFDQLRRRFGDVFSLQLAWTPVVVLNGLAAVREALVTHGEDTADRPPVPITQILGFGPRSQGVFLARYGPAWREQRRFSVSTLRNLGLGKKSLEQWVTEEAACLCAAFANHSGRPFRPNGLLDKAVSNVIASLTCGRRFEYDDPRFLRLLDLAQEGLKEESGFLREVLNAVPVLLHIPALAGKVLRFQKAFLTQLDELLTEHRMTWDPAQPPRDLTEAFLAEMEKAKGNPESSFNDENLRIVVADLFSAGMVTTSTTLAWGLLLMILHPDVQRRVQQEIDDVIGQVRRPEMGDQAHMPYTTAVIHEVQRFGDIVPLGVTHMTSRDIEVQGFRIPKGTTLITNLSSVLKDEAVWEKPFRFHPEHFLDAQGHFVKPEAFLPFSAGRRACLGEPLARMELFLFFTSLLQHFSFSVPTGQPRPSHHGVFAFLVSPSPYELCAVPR

[7] = target: T2, Nuclear receptor subfamily 1 group I member 2 (Homo sapiens, UniProt O75469); experiment: Induction of human PXR by induction assay
T2 sequence (O75469 whole entry): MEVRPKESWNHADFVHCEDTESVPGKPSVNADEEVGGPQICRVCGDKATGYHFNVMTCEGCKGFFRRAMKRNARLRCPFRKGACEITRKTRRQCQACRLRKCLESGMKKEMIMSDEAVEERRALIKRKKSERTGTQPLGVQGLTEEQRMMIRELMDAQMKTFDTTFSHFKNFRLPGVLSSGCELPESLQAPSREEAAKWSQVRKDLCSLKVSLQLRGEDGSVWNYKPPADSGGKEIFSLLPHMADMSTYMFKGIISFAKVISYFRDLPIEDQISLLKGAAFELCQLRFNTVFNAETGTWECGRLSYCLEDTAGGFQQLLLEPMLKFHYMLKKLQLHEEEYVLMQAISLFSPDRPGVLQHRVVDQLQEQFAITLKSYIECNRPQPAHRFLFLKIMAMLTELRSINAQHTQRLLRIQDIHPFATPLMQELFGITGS

[8] = Half life in rat; type: ADME, organism-based; settings: in vivo
[9] = Volume of distribution in rat; type: ADME, organism-based; settings: in vivo
[10] = Oral bioavailability in rat; type: ADME, organism-based; settings: in vivo
Rattus norvegicus [11] = species: Rattus norvegicus; experiment: Plasma clearance in rat; type: ADME, organism-based; settings: in vivo
[12] = Half life in dog; type: ADME, organism-based, Canis lupus familiaris; settings: in vivo
[13] = Volume of distribution in dog; type: ADME, organism-based, Canis lupus familiaris; settings: in vivo
[14] = Oral bioavailability dog; type: ADME, organism-based, Canis lupus familiaris; settings: in vivo
Canis familiaris = species: Canis familiaris; experiment: Plasma clearance in dog; type: ADME, organism-based, Canis lupus familiaris; settings: in vivo
Rattus norvegicus [15] = experiment: Antiallodynic activity in rat spinal nerve ligation model of neuropathic pain assessed as reversal of mechanical allodynia at 3 mg/kg, po bid for 2 days measured after 2 hrs post final dose; type: functional
In short: (§3)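 Rat spinal nerve ligation (Chung) model; oral dosing at 3 mg/kg bid for 2 days. Reversal of mechanical allodynia read at 2 h and 4 h, expressed as percent reversal; significance given as p values.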

Rattus norvegicus [16] = experiment: Antiallodynic activity in rat spinal nerve ligation model of neuropathic pain assessed as reversal of mechanical allodynia at 3 mg/kg, po bid for 2 days measured after 4 hrs post final dose; type: functional; in short: as §3
Rattus norvegicus [17] = experiment: Antiallodynic activity in rat spinal nerve ligation model of neuropathic pain assessed as reversal of allodynia at 30 mg/kg, po after 2 hrs; type: functional; in short: as §2
Rattus norvegicus [18] = experiment: Antiallodynic activity in rat spinal nerve ligation model of neuropathic pain assessed as reversal of allodynia at 30 mg/kg, po after 4 hrs; type: functional; in short: as §2
Mus musculus = experiment: Anticonvulsant activity in mouse assessed as protection against maximal electric shock-induced tonic seizures at 10 mg/kg, po after 4 hrs; type: functional
In short: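 Mouse maximal electroshock (MES) seizure model. Oral dose 10 mg/kg, given 4 h before the shock. Read-out is protection from tonic seizures, expressed as percent.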

Rattus norvegicus [19] = experiment: Neurotoxicity in rat assessed as effect on motor coordination by measuring reduced latency at 30 mg/kg, po by rotarod test; type: toxicity, organism-based; design: dose 30 mg/kg, route oral; settings: in vivo
In short: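 Rat rotarod test of motor coordination after oral dosing (30 or 100 mg/kg). Read-out is latency on the rotarod.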

Liver microsomes [20] = experiment: Metabolic stability in human liver microsomes after 60 mins; type: functional; settings: Microsome
In short: (§4)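 Compound incubated for 60 min with liver microsomal preparations. Conversion to the carboxylic acid metabolite formed by carboxamide hydrolysis was followed.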

Liver = experiment: Metabolic stability in dog liver microsomes after 60 mins; type: functional; settings: Canis lupus familiaris, Microsome; in short: as §4
Macaca mulatta = species: Macaca mulatta; experiment: Metabolic stability in monkey liver microsomes after 60 mins; type: functional; settings: Microsome; in short: as §4
Liver microsomes [21] = experiment: Metabolic stability in rat liver microsomes after 60 mins; type: functional; settings: Microsome; in short: as §4

Cc1cc(C(N)=O)nn1-c1cccc(-c2cc(C(F)(F)F)cc(C(F)(F)F)c2)c1
inhibition [1]: 17%

Cc1cc(C(N)=O)nn1-c1cccc(-c2c(C(F)(F)F)cccc2C(F)(F)F)c1
IC50 [2]: 41 nM | inhibition at 10 µM (hERG (KCNH2)): 67% | Activity (Rattus norvegicus [3]): 16% | Activity (Rattus norvegicus [4]): 6%

NC(=O)c1nc(-c2cccc(-c3ccccc3OC(F)(F)F)c2)cs1
Ki [5]: 15 nM

Cc1cc(C(N)=O)nn1-c1cccc(-c2ccccc2OC(F)(F)F)c1
IC50 [2]: 224 nM | inhibition at 10 µM (hERG (KCNH2)): 6% | Activity (Rattus norvegicus [3]): 33% | Activity (Rattus norvegicus [4]): 11%

CC(C)(C)c1cc(C(N)=O)nn1-c1cccc(-c2ccccc2OC(F)(F)F)c1
IC50 [2]: 1370 nM

NC(=O)n1ccc(-c2cccc(-c3ccccc3Cl)c2)n1
Ki [5]: 18 nM | CL/F [6]: 123 mL/min/kg

Cc1cc(C(N)=O)nn1-c1ccc(F)c(-c2ccccc2OC(F)(F)F)c1
IC50 [2]: 162 nM | inhibition at 10 µM (hERG (KCNH2)): 66%

NC(=O)c1ccn(-c2cccc(-c3ccccc3OC(F)(F)F)c2)n1
IC50 [2]: 65 nM | inhibition at 10 µM (hERG (KCNH2)): 51%

Cc1cc(C(N)=O)nn1-c1cccc(-c2c(F)cccc2C(F)(F)F)c1
IC50 [2]: 71 nM | inhibition at 10 µM (hERG (KCNH2)): 74% | Activity (Rattus norvegicus [3]): 12% | Activity (Rattus norvegicus [4]): 2%

Cc1cc(C(N)=O)nn1-c1ccc(OC(F)(F)F)c(-c2ccccc2OC(F)(F)F)c1
IC50 [2]: 373 nM | inhibition at 10 µM (hERG (KCNH2)): 77%

Cc1cc(C(N)=O)nn1-c1cccc(-c2ccc(C(F)(F)F)cc2C(F)(F)F)c1
IC50 [2]: 426 nM | inhibition at 10 µM (hERG (KCNH2)): 53% | Activity (Rattus norvegicus [3]): 35% | Activity (Rattus norvegicus [4]): 32% | IC50 (Cytochrome P450 3A4): > 100000 nM | IC50 (Cytochrome P450 2C9): 9000 nM | IC50 (Cytochrome P450 2D6): > 100000 nM | IC50 [7]: > 25000 nM | half-life [8]: 2 h | Vd [9]: 3.1 L/kg | bioavailability [10]: 55% | clearance (Rattus norvegicus [11]): 11 mL/min/kg | half-life [12]: 1.4 h | Vd [13]: 1.43 L/kg | bioavailability [14]: 50% | clearance (Canis familiaris): 16 mL/min/kg | Activity (Rattus norvegicus [15]): 80% | Activity (Rattus norvegicus [16]): 87% | Activity (Rattus norvegicus [17]): 69% | Activity (Rattus norvegicus [18]): 55% | Activity (Mus musculus): 90% | Activity (Rattus norvegicus [19]): Not Active | Stability (Liver microsomes [20]): Stable | Stability (Liver): Stable | Stability (Macaca mulatta): Stable | Stability (Liver microsomes [21]): Unstable

NC(=O)n1ccc(-c2ccc(Oc3ccc(Cl)cc3F)cc2)n1
Ki [5]: 13 nM

Cc1cc(C(N)=O)nn1-c1cccc(-c2ccc(Cl)cc2C(F)(F)F)c1
IC50 [2]: 243 nM | inhibition at 10 µM (hERG (KCNH2)): 45% | Activity (Rattus norvegicus [3]): 8% | Activity (Rattus norvegicus [4]): 0%

NC(=O)n1ccc(-c2ccc(-c3ccccc3Cl)cc2)n1
Ki [5]: 111 nM | CL/F [6]: 125 mL/min/kg

Cc1cc(C(N)=O)nn1-c1cccc(-c2cc(F)ccc2C(F)(F)F)c1
IC50 [2]: 412 nM | inhibition at 10 µM (hERG (KCNH2)): 41%

Cc1cc(C(N)=O)nn1-c1cccc(-c2ccccc2OCC(F)(F)C(F)(F)F)c1
IC50 [2]: 128 nM | inhibition at 10 µM (hERG (KCNH2)): 49% | Activity (Rattus norvegicus [3]): 15% | Activity (Rattus norvegicus [4]): 9%

NC(=O)c1cc(N)n(-c2cccc(-c3ccccc3OC(F)(F)F)c2)n1
IC50 [2]: 111 nM | inhibition at 10 µM (hERG (KCNH2)): 44%

Cc1cc(C(N)=O)nn1-c1cccc(-c2ccccc2C(F)(F)F)c1
IC50 [2]: 163 nM | inhibition at 10 µM (hERG (KCNH2)): 68% | Activity (Rattus norvegicus [3]): 14% | Activity (Rattus norvegicus [4]): 19%

Cc1cc(C(N)=O)nn1-c1cccc(-c2ccccc2Oc2ccccc2)c1
IC50 [2]: 875 nM | inhibition at 10 µM (hERG (KCNH2)): 13%

NC(=O)c1cc(-c2cccc(-c3ccccc3OC(F)(F)F)c2)n[nH]1
IC50 [2]: 508 nM | inhibition at 10 µM (hERG (KCNH2)): 94%

Cc1cc(C(N)=O)nn1-c1cccc(-c2ccccc2OCC(F)(F)F)c1
IC50 [2]: 187 nM | inhibition at 10 µM (hERG (KCNH2)): 43% | Activity (Rattus norvegicus [3]): 18% | Activity (Rattus norvegicus [4]): 4%

Cc1cc(C(N)=O)nn1-c1cccc(-c2cccc(F)c2C(F)(F)F)c1
IC50 [2]: 781 nM | inhibition at 10 µM (hERG (KCNH2)): 73%

Cc1cc(C(N)=O)nn1-c1cccc(-c2ccccc2Cl)c1
IC50 [2]: 738 nM | inhibition at 10 µM (hERG (KCNH2)): 8%

Cc1cc(C(N)=O)nn1-c1cc(-c2ccccc2OC(F)(F)F)ccc1F
IC50 [2]: 222 nM | inhibition at 10 µM (hERG (KCNH2)): 62% | Activity (Rattus norvegicus [3]): 17% | Activity (Rattus norvegicus [4]): 8%

Cc1cc(C(N)=O)nn1-c1cccc(-c2cc(C(F)(F)F)ccc2C(F)(F)F)c1
IC50 [2]: 272 nM | inhibition at 10 µM (hERG (KCNH2)): 51% | Activity (Rattus norvegicus [3]): 39% | Activity (Rattus norvegicus [4]): 35% | IC50 (Cytochrome P450 3A4): 51000 nM | IC50 (Cytochrome P450 2C9): 2600 nM | IC50 (Cytochrome P450 2D6): 33000 nM
